Assay outcomes deposited in PubChem BioAssay by several laboratories.
In the library only some 4% were active in any assay of this set; here they are far more common.
RAM inhibit: inhibitors of the yeast RAM network, primary screen, dse1pr::URA3 reporter, 5-FOA selection; inhibition, % at 50 µM; AID 868, 2007; 190,000 tested, 1.8% active; S. cerevisiae dse1pr::URA3 reporter, 5-FOA growth OD615, 2 d; analog-sensitive cbk1-as2 kinase mutant strain;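 active means inhibition above a set limit, 3 SD over mean compound inhibition, cut at about 8.4% in these data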;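 further: 0% = DMSO-only wells with no growth and 100% = 10 µM 1-NA-PP1 full growth; inhibition rescues growth on 5-FOA so higher OD means more RAM inhibition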
MDM2 E3 inh: MDM2-luciferase reporter signal enhancers, primary screen, MDM2 E3 ligase inhibitor project, cell-based, luminescence, 1536-well | cell-based MDM2 ubiquitination luciferase reporter, 2 h; 0 = plate control, 100 = twice control, blank-subtracted | E3 ubiquitin-protein ligase Mdm2 (Homo sapiens), Q00987 | signal enhancement, % at 5 µM | 210,000 tested, 0.11% active;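 active means signal enhancement of 30% or more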;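 further: luminescence tracks abundance of the self-degrading MDM2-luciferase fusion protein; higher signal means inhibition of MDM2 E3 ligase activity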
Target sequence (Q00987 whole entry, looked up, the tested form may be a part): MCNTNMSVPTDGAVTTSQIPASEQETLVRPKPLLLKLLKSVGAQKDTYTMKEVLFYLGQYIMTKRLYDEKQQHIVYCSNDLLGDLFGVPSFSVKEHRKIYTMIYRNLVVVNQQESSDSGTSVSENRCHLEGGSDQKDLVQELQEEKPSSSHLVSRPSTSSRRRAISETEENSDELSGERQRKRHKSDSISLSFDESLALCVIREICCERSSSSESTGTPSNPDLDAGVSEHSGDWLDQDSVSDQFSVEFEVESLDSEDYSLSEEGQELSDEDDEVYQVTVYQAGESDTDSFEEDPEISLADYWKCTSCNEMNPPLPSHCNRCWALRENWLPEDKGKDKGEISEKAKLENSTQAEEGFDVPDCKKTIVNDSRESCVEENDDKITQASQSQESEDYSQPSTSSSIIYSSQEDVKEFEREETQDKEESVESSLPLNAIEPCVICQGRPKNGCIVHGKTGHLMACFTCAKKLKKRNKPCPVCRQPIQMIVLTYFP
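System: stable MDM2–luciferase fusion reporter cells / Input: 2000 cells seeded into each well / Schedule: 4 h settle plus 2 h compound, 37 °C / Compound: single-point 5 µM / Buffer or medium: cells held in DMEM / Benchmarks: control and blank well means / Evaluation: percent signal gain over controls, blank-subtracted / Measured by: luciferase luminescence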
INS promoter inh: inhibitors of insulin promoter-driven GFP, primary screen, imaging, TRM-6 cells, eGFP reporter, cell count; reporter expression induced with tamoxifen; inhibition, % at 2 µM; 130,000 tested, 0.9% active; AID 1273, 2008;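 active means inhibition above the mean plus 3 SD, with well images judged a real hit on visual review, cut at about 60% in these data, passing the limit was not always enough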
BB579 growth dn: growth inhibitors of yeast BB579 in restrictive medium, primary screen, yeast lifespan-shortening project, S. cerevisiae | inhibition, % at 10 µM | OD615, 48 h | 140,000 tested, 0.51% active | AID 804, 2007;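 active means inhibition above a set limit, 3 SD over the mean compound inhibition, cut at about 44% in these data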
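Detection: OD615 turbidity measurement; Material: Saccharomyces cerevisiae DeaD strain BB579, replicative lifespan model yeast; Timing: 48 h exposure, 30 °C; Doses: single 10 µM dose; Medium: CSMM-D restrictive synthetic medium containing dextrose (glucose); Controls: amphotericin B at 10 µg/mL as positive control.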
Measles CPE: compounds protecting cells from measles virus cytopathic effect, primary screen, measles RdRp inhibitor project, single point, MLSMR library, absorbance. Measles virus-infected cells, CPE protection. protection (pct of control), % at 4 µM. 140,000 tested, 1.5% active; in the data active means protection mostly above about 24%, no sharp cut-off; inactive means mostly below about 26%
Yeast lifespan up: compounds extending yeast replicative lifespan, primary screen, S. cerevisiae, OD615; inhibition of the nicotinamide effect, % at 10 µM; S. cerevisiae growth with nicotinamide; deaD strain in restrictive glucose medium; 130,000 tested, 0.68% active;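 active means inhibition above a set limit, placed 3 SD over the median of all compounds, cut at about 26% in these data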;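 further: 0% = nicotinamide-treated wells and 100% = cells grown without nicotinamide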
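Buffer or medium: CSMM-D glucose medium, restrictive; test system: modified budding yeast, DeaD strain; compound: single dose 10 µM compound, 0.25% DMSO; schedule: culture preincubation 4 h, compound exposure 48 h, both 30 °C; detection: optical density (absorbance) at 615 nm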
RAM 5-FOA: 5-FOA growth of efflux-deficient control yeast, dose response, counter-screen for RAM network inhibitor project, S. cerevisiae, OD615; shares compounds with RAM inhibit; S. cerevisiae efflux-deficient reporter strain, 5-FOA growth OD615, 2 days; max inhibition, %; 1,200 tested, under 10 active; call rule not given here;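 further: plate controls were vehicle for no effect and reference inhibitor for full effect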
* marks the source's active call; other numbers are inactive results; . = not tested or not shown.

SMILES	RAM inhibit	MDM2 E3 inh	INS promoter inh	BB579 growth dn	Measles CPE	Yeast lifespan up	RAM 5-FOA
CCOc1cc(C2NN=C(c3ccccc3)S2)ccc1OCc1ccc(F)cc1 (stereo not drawn)	11.9*	-39.3	18.9	-31.9	26.1	-3.8	3.3
C=C(CC1([C@@H](NP(=O)(c2ccccc2)c2ccccc2)[C@H]2C[C@@H]2CCCC)CC1)c1ccccc1	21.2*	.	-19.1	-21.2	2.9	3.8	7.5
Cc1cccc(N(C)C(=S)Oc2ccc3ccccc3c2)c1	11.6*	.	4.8	-59.4	39.2	9.3	3.0
Cn1c(SCC(=O)N2CCc3ccccc32)nnc1-c1ccc(S(=O)(=O)N2CCCC2)cc1	11.7*	-3.2	-19.4	-15.4	3.1	0.8	2.6
CCOCCCNC(=S)N1CCCN(c2nc3cc(C)c(C)cc3cc2C#N)CC1	17.5*	2.4	.	.	.	.	1.9
O=C(CNC(=S)N(Cc1ccccc1)Cc1ccccc1F)NCCc1ccc(Cl)cc1	35.6*	-12.3	33.3	.	.	.	3.2
Cc1ccc2nc(C)cc(C(=O)N3CCCC(CO)(Cc4ccccc4C)C3)c2c1 (stereo not drawn)	0.1	2.0	-61.1	.	.	.	.
CC(=O)Nc1ccc2nc(-c3ccccc3)cn2c1	1.6	-46.1	-371.4	-25.7	18.6	3.8	.
O=C(CCc1ccccc1)Nc1cc(C(=O)O)cc(C(=O)O)c1	0.1	-8.5	.	.	.	.	.
COc1ccc(-c2[nH]ncc2/C=C(/C#N)C(=O)NC2CCCCC2)cc1	2.4	-10.6	15.2	-60.1	15.2	-6.8	.
COc1ccc(C(=O)COC(=O)CNS(=O)(=O)c2ccc(C)cc2)cc1	2.5	-11.0	.	-43.6	27.3	0.0	.
O=C(C(Sc1ccccc1)c1ccccc1)N1CCN(c2ccccc2F)CC1 (stereo not drawn)	14.4*	-31.5	30.0	-62.1	.	-0.1	1.2
Cc1ccc(-c2noc(CCC(=O)N3CCN(c4cccc(C(F)(F)F)c4)CC3)n2)cc1	11.9*	5.5	-18.8	-48.3	25.1	-6.9	1.4
Cc1nc(C)c(NC(=O)N2CCc3ccccc32)cc1NC(=O)N1CCc2ccccc21	12.0*	-87.8	18.2	-43.4	6.1	-6.7	3.1
S=C(c1ccc(-c2cc(Cl)ccc2Cl)o1)N1CCCCC1	12.2*	-7.0	3.7	-47.3	14.2	-2.6	1.0
N#Cc1cc[n+](CC(=O)c2ccc(NC(=O)c3ccccc3)cc2)cc1	.	-6.5	.	.	.	.	.
COCCCN1C(=O)C(O)=C(C(=O)c2ccco2)C1c1cccc(Br)c1 (stereo not drawn)	1.9	-8.8	.	4.0	1.8	-19.9	.
Cc1ccc(NC(=O)CCSc2nnnn2-c2ccc3c(c2)OCO3)cc1C	11.6*	-17.9	-10.3	-49.2	6.5	-8.0	2.4
COc1ccc(C(=O)/C=C/Nc2ccc(S(=O)(=O)Nc3onc(C)c3C)cc2)cc1	12.8*	-13.4	29.9	-21.5	42.6*	5.2	5.4
CC(C)C[C@H](NC(=O)c1[nH]cnc1C(=O)N[C@H](C)c1ccccc1)C(=O)OCc1ccccc1	12.4*	.	.	.	.	.	4.5
COc1cccc(CN(Cc2ccco2)S(=O)(=O)c2ccc(S(=O)(=O)NCc3ccccc3)cc2)c1OC	14.2*	-12.3	-37.5	-43.6	12.2	.	4.5
OC(COCC(F)(F)C(F)(F)C(F)(F)C(F)F)Cn1c2ccc(Cl)cc2c2cc(Cl)ccc21 (stereo not drawn)	17.9*	-16.1	.	-32.7	35.7	-0.6	2.4
CC(C)Cc1nc(N2CCN(C(=O)c3ccccc3)CC2)c(C#N)c2c1CCC2	4.3	-3.0	48.6	-18.1	10.8	-21.4	.
CN(C)c1ccnc2sc3c(SCc4ccc(Cl)cc4)ncnc3c12	18.7*	4.0	.	-14.3	5.9	6.9	5.8
CCCCCC(=O)O[C@]1(C(C)=O)CC[C@H]2[C@@H]3CCC4=CC(=O)CC[C@]4(C)[C@H]3CC[C@@]21C	11.9*	.	42.9	-46.8	36.7	7.2	3.0
SMILES	RAM inhibit	MDM2 E3 inh	INS promoter inh	BB579 growth dn	Measles CPE	Yeast lifespan up	RAM 5-FOA
Clc1cccc(Cl)c1/C=N/Nc1c(Cl)cncc1Cl	.	-5.2	.	.	.	.	.
COc1ccc(CCNC(=O)CSc2nc(-c3ccco3)cc(C(F)(F)F)n2)cc1OC	0.1	-12.0	35.7	13.9	0.3	-8.0	.
CCOc1ccc(NC(=O)CN(C)S(=O)(=O)c2ccc3c(c2)CCC(=O)N3)cc1	.	-2.0	.	.	.	.	.
O=C(NCCn1cc(SCc2ccc(F)cc2)c2ccccc21)c1c(F)cccc1F	5.0	.	-109.8	17.5	4.0	0.7	.
Cc1cc2nc(-c3ccc(SCC(=O)NC(C)C)nc3)[nH]c2cc1C	0.3	-15.1	42.9	.	.	.	.
CCCCCOc1ccc(CSc2ncn[nH]2)cc1	23.9*	.	61.5	-26.4	13.8	.	0.8
CCOC(=O)c1cccc(NC(=O)CSc2nnnn2C)c1	0.5	2.5	-18.2	-38.5	15.6	-17.2	.
O=C(CN1CCN(c2ccccc2)CC1)N1N=CCC1c1ccccc1 (stereo not drawn)	2.0	-11.7	3.3	-13.7	3.4	12.3	.
Cc1cc(C(=O)CSc2nnc(N)s2)c(C)n1CCc1ccc(Cl)cc1	3.5	-2.7	-84.6	-48.1	3.7	-13.3	.
CC(C)OCCCN1CN(S(=O)(=O)c2ccc(Cl)cc2)c2nc3ccccc3nc21	4.9	1.1	24.4	-24.0	5.8	-8.1	.
CCN(CC)C(=O)c1sc(N)c(C(=O)OC(C)C)c1C	-0.5	-5.4	-33.3	-30.8	13.6	.	.
COc1ccc(-c2nc(-c3ccccc3)[nH]c(=O)c2C#N)cc1	3.8	-5.5	.	-44.4	19.4	30.1	.
CCOC(=O)/C(=N/Nc1ccccc1)c1csc(Nc2ccccc2)n1	16.3*	0.2	-7.7	-34.2	4.2	-21.2	3.9
O=C(CSc1nc(-c2ccco2)cc(C(F)(F)F)n1)NCCc1ccccc1	13.6*	2.0	-208.6	-19.3	3.2	-2.6	1.8
N#Cc1c(N)n(CCOC(=O)c2cccc([N+](=O)[O-])c2)c2nc3ccccc3nc12	12.3*	-13.9	2.3	-40.4	4.7	-0.2	5.7
COc1ccccc1OCC(=O)N/N=C1/C=C(C)CC1	1.6	-15.0	.	.	.	.	.
CSc1cccc(NC(C)=O)c1	0.7	-7.4	3.3	-2.3	6.8	-2.7	.
COc1cccc(CN(CC2CCCO2)S(=O)(=O)c2ccc(S(=O)(=O)NCC3CCCO3)cc2)c1OC (stereo not drawn)	-0.4	-0.4	-59.4	-50.5	10.2	-11.4	.
COc1ccc(-c2nc3ccccc3c(=O)n2CCOc2cc(C)ccc2C)cc1	14.0*	21.2	37.5	-54.0	7.8	4.7	4.9
CN=CC1=C(O)c2ccccc2C1=O	-0.5	6.8	-72.7	-22.2	12.9	-14.4	.
N#C/C(=C\c1ccc(O)c([N+](=O)[O-])c1)C(=O)NCc1ccccc1	3.0	-10.4	.	.	.	.	.
